Fam108B inh: blocks mouse Fam108B hydrolase in RBBP9 counter-screen | inhibition, % at 9.51 µM | recombinant Fam108B, FP-Rh probe fluorescence polarization | hit rate 0.33% among 300,000 | AID 1947;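 active means inhibition above the screen mean inhibition plus 3 SD, computed separately per campaign, cut at about 18% in these data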;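 further: inhibitors lower polarization as less probe binds the enzyme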
proCasp3 act: activators of human procaspase-3; P42574; AID 463141; activation, % at 8.5 µM; hit rate 0.11% among 330,000; recombinant procaspase-3 D3A, Ac-DEVD-pNA absorbance 405 nm;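 active means activation above the mean of all tested compounds plus 3 SD, cut at about 21% in these data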
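Technique: 405 nm absorbance of p-nitroaniline, reads at 0 and 120 min; Test system: Procaspase-3 D3A mutant; Incubation: 1 h enzyme-compound preincubation, then 2 h substrate reaction, 25 °C; Repeats: singlicate, each compound tested once; Benchmarks: low control DMSO wells, high control DMSO plus 5 µM PC-3 D3A.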
PME-1 inh: PME-1 (human) inhibition; Q9Y570; recombinant PME-1, FP-Rh probe fluorescence polarization; inhibition, % at 5.9 µM; hit rate 0.53% among 320,000; AID 2130;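 active means inhibition above the campaign mean of all compounds plus 3 SD, cut at about 26% in these data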;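 further: competitive labeling of PME-1 active site by serine hydrolase directed probe; inhibitors block probe labeling so polarization falls and inhibition rises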
Target sequence (Q9Y570 whole entry, looked up): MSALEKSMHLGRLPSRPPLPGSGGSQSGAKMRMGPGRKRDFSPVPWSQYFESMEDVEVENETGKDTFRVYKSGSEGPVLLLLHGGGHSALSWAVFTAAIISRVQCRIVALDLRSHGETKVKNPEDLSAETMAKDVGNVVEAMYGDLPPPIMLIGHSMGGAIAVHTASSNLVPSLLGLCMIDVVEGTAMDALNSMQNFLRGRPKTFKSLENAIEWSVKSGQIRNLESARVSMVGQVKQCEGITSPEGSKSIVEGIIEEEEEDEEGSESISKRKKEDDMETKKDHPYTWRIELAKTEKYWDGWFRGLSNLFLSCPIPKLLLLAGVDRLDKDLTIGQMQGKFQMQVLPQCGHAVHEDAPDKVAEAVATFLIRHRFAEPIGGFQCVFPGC
procasp7 counter: activates human procaspase-7, counter-screen for procaspase-3 activators; P55210; recombinant procaspase-7, Ac-DEVD-pNA absorbance 405 nm; D23A/D198A/D206A triple mutant, cannot self-cleave; scale: DMSO 0, 5 µM enzyme 100; activation, % at 8.5 µM; hit rate 0.093% among 330,000; AID 463210;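 active means percent activation above the screen-wide mean plus 3 SD, cut at about 25% in these data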
Target sequence (P55210 whole entry D23A/D198A/D206A): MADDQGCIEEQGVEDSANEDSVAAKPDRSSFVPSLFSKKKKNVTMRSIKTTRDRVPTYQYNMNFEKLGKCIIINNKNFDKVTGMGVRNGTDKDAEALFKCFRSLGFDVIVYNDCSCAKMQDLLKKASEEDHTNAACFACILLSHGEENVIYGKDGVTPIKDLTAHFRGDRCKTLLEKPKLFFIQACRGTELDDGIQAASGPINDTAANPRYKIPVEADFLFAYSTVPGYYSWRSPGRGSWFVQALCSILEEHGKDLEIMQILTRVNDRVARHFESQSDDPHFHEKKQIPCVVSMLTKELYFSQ
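System: Uncleavable procaspase-7 mutant enzyme; Amount: 2 µM procaspase-7 mutant as dispensed; Schedule: 1 h compound preincubation, 2 h substrate cleavage, 25 °C; Measured by: 405 nm absorbance of p-nitroaniline; Evaluation: percent activation from buffer-corrected 0–120 min absorbance change; Control set: low DMSO alone, high DMSO plus 5 µM PC-7.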
LYPLA1 inh: blocks human lysophospholipase 1, a PME1 counter-screen. O75608. recombinant LYPLA1, FP-Rh probe fluorescence polarization. inhibition, % at 5.9 µM. hit rate 0.16% among 320,000;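 active means inhibition above the mean of all tested compounds plus 3 SD, set per campaign, cut at about 14% in these data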;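 further: inhibitors block serine hydrolase probe labeling of LYPLA1 so polarization falls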
LYPLA2 inh: LYPLA2 (human) inhibition in PME1 counter-screen. O95372. recombinant LYPLA2, FP-Rh probe fluorescence polarization. inhibition, % at 5.9 µM. hit rate 0.38% among 320,000. AID 2177;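 active means inhibition above the screen-wide mean plus 3 SD, limit set per campaign, cut at about 26% in these data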
LYPLA2 conf: counter-screen for PME1 inhibitors: confirmation of human LYPLA2 inhibitors; inhibition, % at 5.9 µM; recombinant LYPLA2, FP-Rh probe fluorescence polarization; hit rate 72% among 1,100; shares compounds with LYPLA2 inh;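 active means mean inhibition across replicates above the hit cutoff set in the primary screen, cut at about 26% in these data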;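 further: blocked labeling of the enzyme by serine hydrolase FP-Rh probe lowers polarization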
LYPLA2 ABPP: inhibitors of human LYPLA2 | inhibition, % at 20 µM | AID 652029 | hit rate 30% among 150 | rhLYPLA2 in mouse brain proteome, gel ABPP FP-Rh | shares compounds with LYPLA2 inh;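 active means inhibition of LYPLA2 enzyme probe labeling above about 50%, limit read from the data; inactive means inhibition below that limit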;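 further: loss of FP-Rh probe labeling of the LYPLA2 gel band measured as band density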
Hits are given with their value; i = inactive; nt = no result given. Only some compounds are listed: those with a hit (about 1% of all), similar ones and a draw of the others.

SMILES	Fam108B inh	proCasp3 act	PME-1 inh	procasp7 counter	LYPLA1 inh	LYPLA2 inh	LYPLA2 conf	others
COc1ccc(-n2nc(C(=O)NCC(=O)N3CCN(C)CC3)c3ccccc3c2=O)cc1OC	i	i	i	i	i	i	nt
O=C(c1ccc2c(=O)n(Cc3ccccc3)c(=S)[nH]c2c1)N1CCOCC1	i	i	i	i	i	i	nt
COc1ccc(CNC(=O)COC(=O)c2nc3nc(C)cc(C)n3n2)cc1	nt	i	i	i	i	i	nt
COc1ccc(-n2c(C)cc(C(=O)Cn3nnc4ccccc4c3=O)c2C)cc1	i	i	i	i	i	27	i
O=C(C[n+]1cccc(NC(=O)c2ccccc2)c1)c1ccc(NC(=O)c2ccccc2)cc1	i	i	i	i	i	27	i
O=c1c(Cc2ccccc2)c(O)ccn1Cc1ccc2c(c1)OCO2	i	i	i	i	i	i	nt
COc1ccc(Oc2coc3cc(OC(=O)c4cccs4)ccc3c2=O)cc1	i	i	i	i	i	41	46
Cc1cc2c(NC(=O)Nc3ccccc3)cccc2nn1	i	i	i	i	i	35	36
O=C(C1CCC(CNS(=O)(=O)c2cccs2)CC1)N1CCN(c2ccc(Cl)cc2)CC1 (stereo not given)	i	i	i	i	i	36	34
O=C1CCCC(=O)N1c1ccc(N2CCN(c3ccccc3)CC2)c([N+](=O)[O-])c1	i	i	i	i	i	i	nt
N#Cc1nc(-c2ccco2)oc1N1CCN(c2ccccc2)CC1	i	i	i	i	i	26	i
CCOC(=O)C1(CCOc2ccccc2)CCN(Cc2ccc3nonc3c2)CC1	i	i	i	i	i	31	28
CCOc1cccc(/C=N/NC(=S)Nc2ccccc2[N+](=O)[O-])c1O	i	i	i	i	i	i	nt
Nc1nc(N2CCN(C/C=C/c3ccccc3)CC2)nc2ccccc12	i	i	i	i	i	42.2	39.0
N#Cc1ccc(CN2CCN(CC(=O)NCCc3ccc(Cl)cc3Cl)CC2)cc1	i	i	i	i	i	27.4	i
CCn1cc(CNC(=O)C2CCC(=O)N(C3CCCCCC3)C2)cn1 (stereo not given)	i	i	i	i	i	i	nt
CC1CCCN(C(=O)c2ccc(OC3CCN(CCc4ccccc4)CC3)cc2)C1 (stereo not given)	i	i	i	i	i	40.9	32.6
Cc1cc(=O)oc2c(C)c(OCC(=O)N3CCN(C(=O)C4COc5ccccc5O4)CC3)ccc12 (stereo not given)	i	i	i	i	i	38.3	36.5
O=c1c2ccccc2ncn1-c1ccc([N+](=O)[O-])cc1[N+](=O)[O-]	i	i	i	i	i	i	nt
Cc1ccc(C(C)C)c(OCc2ccc(C(=O)N/N=C/c3ccc(C(=O)O)cc3)cc2)c1	i	i	i	i	i	i	nt
O=C(CCCn1c(=S)[nH]c2cc3c(cc2c1=O)OCO3)N1CCN(c2ccc(Cl)cc2)CC1	i	i	i	i	i	i	nt
O=C(Nc1ncccc1O)c1cccc(S(=O)(=O)N2CCc3ccccc32)c1	i	i	i	i	i	27	i
Cc1nn(-c2ccccc2)c2sc(C(=O)OC3CCOC3=O)cc12 (stereo not given)	i	i	i	i	i	36	43
CC(C)(C)c1ccc(Cn2nnc3c(=O)[nH]c(C4CCN(C(=O)Cc5cccs5)CC4)nc32)cc1	i	i	i	i	i	27	i
O=C(O)C1(c2ccccc2)CCN(S(=O)(=O)c2ccc(F)c(F)c2)CC1	i	i	i	i	i	i	nt
SMILES	Fam108B inh	proCasp3 act	PME-1 inh	procasp7 counter	LYPLA1 inh	LYPLA2 inh	LYPLA2 conf	others
CCC(=O)C1CCCN(C(=O)c2ccc3nc(-c4cccc(OC)c4)oc3c2)C1 (stereo not given)	i	i	i	i	i	29	40
CC(=O)c1ccc(S(=O)(=O)N2CCN(CCOc3ccc(Br)cc3)CC2)cc1	nt	i	i	i	i	37	37
C=CCNC(=O)NC(=O)COC(=O)/C=C/c1cccc([N+](=O)[O-])c1	i	i	i	i	i	i	nt
COc1cccc(NC(=O)COc2nc3ccccc3nc2C)c1	i	i	i	i	i	26.8	31.8
COc1ccc(-c2cc(C(=O)N3CCN(c4ccc(F)cc4)CC3)no2)cc1OC	i	i	i	i	i	39	33
O=C(c1cc(-c2cccs2)on1)N1CCN(c2ccc(F)cc2)CC1	i	i	i	i	i	28	27
CCCC(=O)NNc1c2ccccc2nc2ccccc12	i	i	i	i	i	i	nt
O=C(c1ccncc1)N1CCCC(N2CCN(c3cccc(C(F)(F)F)c3)CC2)C1 (stereo not given)	i	i	i	i	i	26	43
Cc1ccc([N+](=O)[O-])cc1-c1[nH]c(-c2ccc(O)c(O)c2)nc1-c1ccccc1	i	i	i	i	i	i	nt
Cc1ccc(-n2cnn(-c3ccc([N+](=O)[O-])cc3[N+](=O)[O-])c2=O)cc1	i	i	i	i	i	55	56	LYPLA2 ABPP=i
C/C(=N\Nc1cc(C)nc(-c2ccccc2O)n1)c1ccccc1	i	i	i	i	i	i	nt
O=C(O)c1cccc(N2C(=O)c3ccc(C(=O)c4cccc([N+](=O)[O-])c4)cc3C2=O)c1	i	i	i	i	i	45	58	LYPLA2 ABPP=i
O=C(c1ccc(N2CCN(C(=O)c3ccc(F)c(F)c3)CC2)cc1)c1cccc(F)c1	i	i	i	i	i	32.1	33.2
O=C(c1ccc(OC2CCN(CCc3ccccc3)CC2)cc1)N1CCCC(CO)C1 (stereo not given)	i	i	i	i	i	i	nt
Cc1cc(C)c(C)c(S(=O)(=O)Nc2cccc(S(=O)(=O)Nc3ccccc3C(=O)O)c2)c1C	nt	i	nt	i	nt	nt	nt
COc1ccc(Nc2cc(C)c3c(O)cccc3n2)cc1	i	i	i	i	i	i	nt
CCOC(=O)C1CCN(C(=O)c2ccc(Oc3cc(Cl)cc(Cl)c3)o2)CC1	i	i	i	i	i	27	49
COc1ccc(-c2cc(C(=O)N3CCCC3)no2)cc1OC	i	i	i	i	i	i	nt
O=C(NCC1CCN(c2ccc(S(=O)(=O)N3CCOCC3)cc2)CC1)c1ccc(Cl)cc1	i	i	i	i	i	81	76	LYPLA2 ABPP=59
